Hits are enriched below; roughly 2.1% of the tested compounds scored in any of these assays.
CAL PDZ FP-1 = blocks peptide binding to the human CAL PDZ domain. purified CAL PDZ, TMR-peptide fluorescence polarization, 1 h. inhibition, % at 24.9 µM. 0.92% of 300,000 active. Q9HD26;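 active = mean inhibition of at least 30% with at least half of replicates also reaching 30%; inconclusive = no clear call, values can overlap the other calls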;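 also: 0% = DMSO neutral control and 100% = excess unlabeled competitor peptide PRC23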
SR-BI DiI inh = inhibitors of mouse SR-BI mediated HDL lipid uptake. Q61009. inhibition, % at 12.5 µM. ldlA[mSR-BI] CHO cells, DiI-HDL uptake fluorescence, 3 h. 0.96% of 320,000 active. AID 488896;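 active = mean replicate inhibition of at least 70% and a set share of replicates each scoring 70 or more; inconclusive = meets just one of the two criteria; inactive = fails both criteria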;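 also: 0% = median of neutral control wells and 100% = median of positive control wells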
Target sequence (Q61009 whole entry, looked up): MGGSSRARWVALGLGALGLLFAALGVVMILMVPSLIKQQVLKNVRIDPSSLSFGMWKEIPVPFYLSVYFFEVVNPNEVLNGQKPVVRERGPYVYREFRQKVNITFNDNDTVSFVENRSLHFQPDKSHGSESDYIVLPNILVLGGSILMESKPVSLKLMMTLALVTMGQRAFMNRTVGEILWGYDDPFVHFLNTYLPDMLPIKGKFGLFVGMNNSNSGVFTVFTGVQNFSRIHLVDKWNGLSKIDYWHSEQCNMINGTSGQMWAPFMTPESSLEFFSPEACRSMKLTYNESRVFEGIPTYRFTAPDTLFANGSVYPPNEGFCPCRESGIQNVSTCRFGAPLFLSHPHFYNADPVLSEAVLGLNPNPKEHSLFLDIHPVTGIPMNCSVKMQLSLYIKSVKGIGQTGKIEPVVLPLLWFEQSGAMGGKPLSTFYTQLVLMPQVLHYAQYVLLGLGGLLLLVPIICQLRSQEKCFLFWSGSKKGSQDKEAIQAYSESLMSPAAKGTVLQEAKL
ARNT TACC3 PPI = disruptors of human ARNT/TACC3 interaction; AlphaScreen His-ARNT PAS-B/GST-TACC3 binding, luminescence; TACC3 fragment carries E629A point mutation; inhibition, % at 9.99 µM; AID 623870; 0.66% of 390,000 active;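 active = mean inhibition of replicates at least 50% and at least half of replicates each reaching 50%; inconclusive = half or more replicates reach 50% but mean below 50%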;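 also: 0% = complete ARNT plus TACC3 wells and 100% = ARNT alone without TACC3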
CAL PDZ FP-2 = inhibitors of human CAL PDZ peptide binding. purified CAL PDZ, TMR-peptide fluorescence polarization, 1 h. Q9HD26. inhibition, % at 20 µM. 0.02% of 330,000 active;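 active = highest replicate inhibition of at least 40%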;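 also: plate controls were DMSO neutral control wells for no effect and unlabeled competitor peptide control wells for full effect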
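Material: tagged CAL PDZ domain; buffer or medium: 25 mM sodium phosphate pH 7.4, 150 mM NaCl, TCEP, IgG, Thesit; compound dosing: single point, 20 µM; schedule: 1 h incubation at room temperature before polarization reading; measured by: FP readout, S and P plane fluorescence; read-out basis: percent inhibition from loss of millipolarization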
miR-122 sensor = inhibitors of miR-122 in Huh7 cells. Huh7 miR-122 Renilla luciferase sensor, 48 h; neutral wells = 0, positive control = 100. activation (reporter increase), % at 12.5 µM. 0.3% of 340,000 active;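 active = mean replicate activation score at least 90 and every replicate individually at or above 90; inconclusive = only one of the two criteria met; inactive = neither criterion met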;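 also: higher luciferase means less miR-122 activity so hits act as miR-122 inhibitors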
SR-BI DiI-HDL act = SR-BI HDL lipid transfer activation; CHO ldlA[mSR-BI] cells, DiI-HDL uptake fluorescence, 3 h; 100 = double the neutral-control signal; activation, % at 12.5 µM; 0.096% of 320,000 active;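 active = mean replicate activation of at least 60% and every replicate at or above 60%; inconclusive = mean or all-replicate condition met, but not both; inactive = mean below 60% and not all replicates reaching 60%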;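 also: 0% = median plate neutral-control signal and 100% = twice that signal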
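Test system: SR-BI-overexpressing, LDLR-lacking CHO cells. Measured by: DiI fluorescence, bottom read. Medium: Ham's F12 with 0.5% BSA, HEPES 25 mM, pH 7.4. Timing: 3 h uptake period with compound, 37 °C.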
miR-27b qPCR = alters miR-27b levels in Huh7 cells, selectivity for miR-122 inhibitors | Huh7 miR-27b levels, qRT-PCR, 48 h | relative miR-27b level (unnormalised ratio), ratio at 35 µM | AID 687039 | shares compounds with miR-122 sensor | 35 tested, under 10 active;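 active = compounds lowering miR-27b whose fitted half-maximal dose is at most twice their top tested dose; inconclusive = flat curve with moderate drop, or poor fit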
ARNT Alpha ctr = counter-screen for ARNT/TACC3 inhibitors: AlphaScreen artifacts; 50% of 1,200 active; His-ARNT PASB-GST AlphaScreen artifact counter-screen, luminescence; AC50, µM (doses to about 68 µM), without a hit: at the top dose activity change, negative = signal decrease; shares compounds with ARNT TACC3 PPI; AID 651705;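 active = every separate test run was called active for a drop in luminescence, with AC50 within twice the top valid dose, actives reach about 71 µM in these data; inconclusive = the separate test runs disagree in their calls; inactive = all runs inactive, including signal change in the wrong direction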
Starred values were filed as active, the others as inactive; ? = inconclusive; / = no result shown; + = active, no number; [ ] = dose if it differs, or a comment.

SMILES	CAL PDZ FP-1	SR-BI DiI inh	ARNT TACC3 PPI	CAL PDZ FP-2	miR-122 sensor	SR-BI DiI-HDL act	miR-27b qPCR	others
Cc1noc(C)c1NC(=O)N(C)C[C@@H]1Oc2ccc(NC(=O)Nc3cccc4ccccc34)cc2CC(=O)N([C@H](C)CO)C[C@@H]1C	/	/	/	/	-1[16.7 µM]	/	/
Cc1c(C(=O)CN2CCSCC2)c2ccccc2n1C	-3	-9	/	-1	-6	9	/
COc1ccc(-c2ccc3c(c2)[C@H]2[C@H](CCN2C(=O)c2cnccn2)[C@H](CO)N3)cc1	/	/	2	/	2[16.7 µM]	/	/
Cc1ccc(C)c(S(=O)(=O)Nc2ccc(-n3cnnn3)cc2)c1	/	31	5	0	183*	-31	0.77
CNC(=O)C[C@@H]1CC[C@H]2[C@H](COc3ccc(NC(=O)Nc4cccc(F)c4)cc3C(=O)N2C)O1	/	/	6	/	-21[16.7 µM]	/	/
CC(C)NC(=O)N1C[C@H]2[C@@H](c3ccccc31)[C@H](CO)N2C(=O)c1ccncc1	/	/	-3	/	12[16.7 µM]	/	/
O=C(Nc1nc2ccccc2s1)c1cc(-c2ccccc2)on1	/	/	/	/	/	/	/	ARNT Alpha ctr=0%[38 µM]
COc1ccc(S(=O)(=O)NCCN2CCOCC2)c2ccccc12	/	-2	-2	-3	?	2	1
O=C(Nc1ncc2ccccc2n1)c1cc(-c2ccccc2)on1	/	/	/	/	/	/	/	ARNT Alpha ctr=6%[38 µM]
Cc1ccc(C(=O)C2Oc3ccccc3C3CC(c4ccc(C)cc4)=NN23)cc1 (stereo not drawn)	-5	-6	0	0	152*	6	0.76
C[C@@H]1CN([C@@H](C)CO)C(=O)Cc2cc(NC(=O)Cc3cn(C)c4ccccc34)ccc2O[C@@H]1CN(C)S(=O)(=O)c1ccccc1	/	/	-1	/	-1[16.7 µM]	/	/
C[C@@H]1CN([C@@H](C)CO)S(=O)(=O)c2ccc(C#CC3CCCC3)cc2O[C@@H]1CN(C)C(=O)C1CC1	/	/	-3	/	-8[16.7 µM]	/	/
O=C(Nc1ccc2ccccc2c1)c1ccc(Cl)cc1Cl	-8	27	-12	-9	/	-27	1.5
C[C@H](CO)N1C[C@H](C)[C@@H](CN(C)S(=O)(=O)c2ccccc2)Oc2ccc(NC(=O)Nc3cccc4ccccc34)cc2CC1=O	/	/	/	/	21[16.7 µM]	/	/
Cc1ccc(C(C)C)cc1S(=O)(=O)Nc1cccnc1	-6	4	-1	-2	380*	-4	0.78
O=C(CCC(=O)c1cccs1)OCc1nnc(-c2ccccc2)o1	3	-6	33*	-3	-3	6	/	ARNT Alpha ctr=10%
O=S(=O)(c1ccc2c(c1)CCCN2)N1CCC[C@@H]2CCCC[C@H]21	/	/	/	/	/	/	1.5
Cc1cc(C)c(S(=O)(=O)NC(C)C)c(C)c1-n1cnnn1	-1	4	-5	-1	91*	-4	1.1
C[C@H](CO)N1C[C@H](C)[C@H](CN(C)Cc2ccncc2)Oc2ncc(C#CCC3CCCC3)cc2C1=O	/	/	-5	/	-14[16.7 µM]	/	/
CCN(C(=O)CN1C(=O)S/C(=C\c2ccc(F)cc2)C1=O)C1CCS(=O)(=O)C1 (stereo not drawn)	4	-3	15	-1	4	3	/
COc1cccc(/C=N/NC(=O)CNC(=O)c2ccncc2)c1O	-2	-9	56*	0	-1	9	/	ARNT Alpha ctr=-12%
Cc1[nH]cnc1CN1CCc2c(c3ccccc3n2C)C1=O	-2	2	28*	0	0	-2	/	ARNT Alpha ctr=-8%
CCC(=O)N[C@H]1CC[C@@H](CCn2cc(CN(C)C)nn2)O[C@@H]1CO	/	/	8	/	/	/	/
CC(=O)c1cccc(OCC(=O)N2CCCc3ccccc32)c1	/	/	-32	-1	/	/	/
Cc1cc(S(=O)(=O)NC2CCCCC2)c(C)s1	-1	33	-19	0	260*	-33	1.1
SMILES	CAL PDZ FP-1	SR-BI DiI inh	ARNT TACC3 PPI	CAL PDZ FP-2	miR-122 sensor	SR-BI DiI-HDL act	miR-27b qPCR	others
S=C(Nc1ccc2nc(-c3ccccn3)c(-c3ccccn3)nc2c1)N1CCOCC1	-9	-5	37	-3	/	5	/
COc1ccc(C(C)(C)C)cc1S(=O)(=O)NCC1CCCO1 (stereo not drawn)	-8	-71	-4	11	170*	?	0.81
COC(=O)c1cc(S(=O)(=O)Nc2cc(OC)cc(OC)c2)cn1C	0	-11	-4	0	153*	11	0.97
C/C=C/c1ccc2c(c1)O[C@H](CN(C)C(=O)c1cnccn1)[C@H](C)CN([C@@H](C)CO)S2(=O)=O	/	/	11	/	-44[16.7 µM]	/	/
O=C(N[C@@H]1CC[C@@H](CC(=O)N2CCCCC2)O[C@@H]1CO)c1ccccn1	/	/	-6	/	/	/	/
O=C(c1nc2ccc(Cl)cn2c1CN1CCCC1)N1CCc2ccccc2C1	-2	-13	5	-2	/	13	/
COc1ccc(S(=O)(=O)Nc2ccc(OC(F)F)cc2)c2cccnc12	/	/	/	/	/	/	0.93
CC=Cc1ccc2n(c1=O)C[C@H]1[C@H](CO)[C@@H](C(=O)NC3CCC3)[C@@H]2N1S(=O)(=O)c1cn(C)cn1 (mixture of isomers)	/	/	+	/	/	/	/	ARNT Alpha ctr=-2%[38 µM]
O=c1oc2c3c4c(cc2s1)CCCN4CCC3	-2	-3	+	1	-22	3	/	ARNT Alpha ctr=44µM*
CCN(CC)C(=O)CN(c1cc2c(cc1OC)oc1ccccc12)S(=O)(=O)c1ccccc1	-7	13	1	0	100*	-13	0.36
COc1ccc([Si](C)(C)[C@H]2[C@H](CCn3cc(CCO)nn3)O[C@@]3(C(=O)N(C)c4c(Br)cc(C)cc43)[C@@H]2C)cc1	/	/	33	/	/	/	/
COc1ccc(NC(=O)N(C)C[C@H]2OCCCC[C@@H](C)Oc3ccc(NC(=O)Nc4ccc(F)cc4)cc3C(=O)N([C@@H](C)CO)C[C@H]2C)cc1	/	/	8	/	14[16.7 µM]	/	/
S=C(Nc1ccc(Cl)cc1Cl)NC1CCCCC1	1	53	-7	-1	133*	-53	1.1
COC(=O)c1ccc(NC(=O)CSc2ccc(-c3ccccn3)nn2)cc1	-5	16	60*	-1	-5	-16	/	ARNT Alpha ctr=-37%

Bioassay records deposited in PubChem by Broad Institute.
